Publication PMC8026699 (Cancer research, 2021)

Experiments:
[1] = Mouse liver microsomal stability; assay type: in vitro ADME; settings: 0.5 μM compound, 0.5 mg/mL microsomes; compared with VY-3-249
Summary of the method: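 Incubations: 0.5 μM compound, 0.5 mg/mL liver microsomes, NADPH-regenerating system, potassium phosphate pH 7.4. Timed aliquots quenched in acetonitrile with internal standard; no-cofactor controls run. LC-MS/MS analyte/internal-standard peak-area ratios. Elimination constant fitted by nonlinear regression; t1/2 from k = 0.693/t1/2. CLint scaled with 48 (mouse) or 39.7 (human) mg protein/g liver. n = 1.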

[2] = Pharmacokinetic analysis in CD-1 mice; assay type: in vivo, mouse; settings: oral gavage 30 mg/kg, intravenous 2 mg/kg, intraperitoneal 10 mg/kg
Summary of the method: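 Formulation: 10% DMSO, 10% Solutol, 80% PBS. Dosing in CD-1 mice based on 28 g average weight. Three mice per time point; trunk blood collected into K2-EDTA and kept on wet ice until centrifugation. Plasma extracted in acetonitrile/water with tolbutamide internal standard, centrifuged, supernatant analysed by LC-MS. Mean ± S.D.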

[3] = system: SKBr3 cells; assay: 13C2-acetate labeling of palmitate in SKBr3 cells; assay type: cell-based, human; settings: SKBr3, 100 μM 13C2-acetate, 24 hr, N10 and H1 conditions
Summary of the method: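 SKBr3 cells were grown 24 h in serum-like modified Eagle's medium with 100 μM 13C2-acetate, either in N10 (normoxia, 10% dialyzed FBS) or H1 (1% O2, 1% dialyzed FBS), with vehicle or test compound. Lipids were extracted with methanol/chloroform/PBS, saponified in 0.3 M KOH in 90% methanol at 70°C for 1 h, then hexane-extracted. Palmitate labeling was measured by C18 LC-MS; mean ± S.D., n = 3.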

[4] = system: SKBr3 cells; assay: Growth of SKBr3 cells; assay type: cell-based, human; settings: SKBr3, 10 μM, 72 hours, H1 conditions, 200 μM sodium acetate
[5] = system: ACSS1 in BT474 cells; assay: 13C2-acetate labeling of citrate in BT474 cells; assay type: cell-based, human
Summary of the method: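 Cells grown 24 h in serum-like modified Eagle's medium (SMEM) with 0.1 mM uniformly labeled 13C2-acetate. Conditions were normoxia with 10% dialyzed FBS (N10) or 1% O2 hypoxia with 1% dialyzed FBS (H1). Vehicle or test compound present. Cells washed in ice-cold PBS and extracted with methanol/acetonitrile/water (5:3:2) at 4°C for 5 min. Cleared extracts analysed by HILIC LC-MS on a Q Exactive HF-X.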

[6] = system: sgACSS2 Brpkp110 tumors; assay: sgACSS2 Brpkp110 tumor growth in mice; assay type: in vivo, mouse; settings: sgACSS2 Brpkp110 (ACSS2 knockout) tumors
Summary of the method: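 Parental or CRISPR-Cas9 sgAcss2 cells (lentiviral, blasticidin-selected pools) implanted subcutaneously into 5–6-week-old female NSG mice in PBS:Matrigel: A7C11 at 5×10^5, Brpkp110 at 5×10^5. Calipers read tumors three times weekly. Volume = (L × W²)/2, L being the longer measurement; not blinded.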

stability in mouse liver microsomal assay [1]: superior stability
exposure [2]: good exposure
Compound: CCn1c(C(O)(c2ccccc2)c2ccccc2)nc2ccc(C(=O)NC[C@@H](C)O)cc21 [VY-3-135, (R)-1-ethyl-2-(hydroxydiphenylmethyl)-N-(2-hydroxypropyl)-1H-benzo[d]imidazole-6-carboxamide]
absorption [2]: completely absorbed by all routes of administration
fatty acid (palmitate) synthesis from 13C2-acetate [3]: completely blocked fatty acid synthesis from acetate
cell growth [4]: modest growth inhibition
13C2-acetate labeling of citrate ([5]; BT474, H1 conditions, 24 hr): did not decrease
M+2 citrate (acetate contribution to the TCA cycle) ([5]; BT474, hypoxia and low serum stressed cells): increased M+2 citrate
tumor growth [6]: no further effect on tumor growth
